Data set [1] relates to Bacillus cereus. Nature of the data set: Antimicrobial activity against Bacillus cereus. In kind it is functional.
In data set [2] the test system is Escherichia coli. The experiment in a line: Antimicrobial activity against Escherichia coli MC1000 by macrodilution method. It counts as functional. Summed up:
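Luria-Bertani medium, 30°C, shaking at 200 rpm, 14 h. Macrodilution per NCCLS aerobic criteria, with inoculum 5 × 10^5 cells/ml. DMSO-dissolved compounds were diluted 2-fold through the tubes, with a DMSO control. MIC is the lowest concentration preventing visible growth in triplicate, confirmed periodically by no absorbance at 600 nm.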

Data set [3] concerns Pseudomonas aeruginosa. The experiment in a line: Antimicrobial activity against Pseudomonas aeruginosa K by macrodilution method. It counts as functional. Summed up: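 Grown in Luria-Bertani medium at 37°C, shaking at 200 rpm, 16 h. NCCLS macrodilution with 5 × 10^5 cells/ml inoculum. Compounds in DMSO formed a 2-fold tube dilution series, with a control at equal DMSO. MIC was read visually as the lowest growth-preventing concentration in triplicate, periodically confirmed by no detectable A600.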

The subject of data set [4] is Bacillus cereus. Nature of the data set: Antimicrobial activity against Bacillus cereus UW85 by macrodilution method. It counts as functional. Summed up:
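Tube macrodilution per NCCLS. Strain grown in Luria-Bertani medium, 37°C, shaking at 200 rpm, 16 h. Inoculum 5 × 10^5 cells/ml. DMSO stocks diluted 2-fold through the tubes, with a DMSO-matched control. MIC is the lowest concentration without visible growth in triplicate, occasionally checked as no detectable absorbance at 600 nm.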

In data set [5] the test system is Caulobacter vibrioides. Nature of the data set: Antimicrobial activity against Caulobacter crescentus CB15N by macrodilution method. It counts as functional. Summed up:
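Peptone-yeast extract medium, 30°C, shaking at 200 rpm, 22 h. NCCLS macrodilution from 5 × 10^5 cells/ml. Compounds in DMSO given as a 2-fold tube series, with a control at the highest DMSO level. Endpoint is the lowest concentration preventing growth in triplicate by eye, periodically confirmed by absence of A600.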

For data set [6], the system named is Staphylococcus aureus. The experiment in a line: Antimicrobial activity against Staphylococcus aureus FRI 100 by macrodilution method. In kind it is functional. Summed up: (§1)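 Static culture in Luria-Bertani medium, 37°C, 14 h. NCCLS macrodilution, inoculum 5 × 10^5 cells/ml. Compounds in DMSO were 2-fold serially diluted through the inoculated tubes, with a DMSO-matched control. MIC is the lowest concentration preventing visible growth in triplicate, periodically confirmed by lack of absorbance at 600 nm.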

For data set [7], the system named is Staphylococcus aureus. Nature of the data set: Antimicrobial activity against Staphylococcus aureus FRI 361 by macrodilution method. It counts as functional. Summed up: as §1
Data set [8] has as its system Enterococcus faecalis. Nature of the data set: Antimicrobial activity against Enterococcus faecalis 1131 by macrodilution method. In kind it is functional. Summed up: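 Brain heart infusion medium, static, 37°C, 14 h. NCCLS macrodilution, starting inoculum 5 × 10^5 cells/ml. Compounds in DMSO were 2-fold serially diluted across the inoculated tubes, with a matched DMSO control. MIC is the lowest concentration with no visible growth in triplicate, sometimes verified as no detectable A600.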

For data set [9], the system named is Bacillus anthracis. Nature of the data set: Antimicrobial activity against Bacillus anthracis Sterne 7702 by macrodilution method. It counts as functional.
The nature of data set [10]: Toxicity in po dosed female Sherman rat. It counts as organism-based. Particulars: in vivo.
A short description of data set [11]: Toxicity in po dosed male Sherman rat. Particulars: in vivo. It counts as organism-based.
Data set [12] concerns Bacillus anthracis. Nature of the data set: Antimicrobial activity against Bacillus anthracis by Etest. In kind it is functional.

≈ marks a conversion by molar mass, not a printed value.

Turning to `Oc1ccc(Cl)cc1Cc1cc(Cl)cc(Cc2cc(Cl)ccc2O)c1O`, the MIC in data set [1] is 0.3 µM (≈ 0.123 µg/mL); in [2], 5 µM (≈ 2.05 µg/mL); in [3] it was 40 µM (≈ 16.4 µg/mL); in data set [4] it was 0.3 µM (≈ 0.123 µg/mL); in [5], 2.5 µM (≈ 1.02 µg/mL); in data set [6], 0.08 µM (≈ 0.0328 µg/mL). Also, the results for the MIC in [7], in [8] and in data set [9] were 0.6 µM (≈ 0.246 µg/mL), 1.3 µM (≈ 0.533 µg/mL) and 0.3 µM (≈ 0.123 µg/mL), respectively.
For the compound `Oc1ccc(Cl)cc1Cc1cc(Cl)ccc1O` [DICHLOROPHEN], the values for the 50% lethal dose (LD50) in [10] and in data set [11] were 1680 mg/kg and 1510 mg/kg, respectively. Besides, the MIC in data set [2] was 160 µM (≈ 43.1 µg/mL); in [3], above 320 µM; in data set [4], 10 µM (≈ 2.69 µg/mL); in [5] it was 20 µM (≈ 5.38 µg/mL); in data set [6], 20 µM (≈ 5.38 µg/mL); in data set [7], 20 µM (≈ 5.38 µg/mL). The results for the MIC in [8] and in data set [9] were 80 µM (≈ 21.5 µg/mL) and 5 µM (≈ 1.35 µg/mL), respectively.
Take `Oc1ccc(Cl)cc1Cc1cc(Cl)cc(Cc2cc(Cl)cc(Cc3cc(Cl)cc(Cc4cc(Cl)ccc4O)c3O)c2O)c1O`: the MIC was above 80 µM in data set [2]; above 80 µM in data set [3]; 0.3 µM (≈ 0.207 µg/mL) in data set [4]; 5 µM (≈ 3.45 µg/mL) in data set [5]; 5 µM (≈ 3.45 µg/mL) in [6]; 5 µM (≈ 3.45 µg/mL) in data set [7]. In addition, the MIC in data set [8] was 0.6 µM (≈ 0.415 µg/mL); in data set [9] it was 1.3 µM (≈ 0.898 µg/mL).
Turning to `CC1(C)S[C@@H]2[C@H](NC(=O)Cc3ccccc3)C(=O)N2[C@H]1C(=O)O` [PENICILLIN G], in [12], the MIC came to 0.02 µM (≈ 0.00669 µg/mL).
`Oc1ccc(Cl)cc1Cc1cc(Cl)cc(Cc2cc(Cl)cc(Cc3cc(Cl)ccc3O)c2O)c1O`: the minimum inhibitory concentration (MIC) in data set [2] was above 80 µM; in data set [3] it was above 80 µM; in data set [4] it was 0.08 µM (≈ 0.044 µg/mL); in data set [5], 0.3 µM (≈ 0.165 µg/mL); in data set [6] it was 0.16 µM (≈ 0.088 µg/mL); in data set [7], 0.3 µM (≈ 0.165 µg/mL). Moreover, the MIC in data set [8] was 0.3 µM (≈ 0.165 µg/mL); in data set [9], 0.16 µM (≈ 0.088 µg/mL).
With `CN(C)[C@@H]1C(O)=C(C(N)=O)C(=O)[C@@]2(O)C(O)=C3C(=O)c4c(O)cccc4[C@@](C)(O)[C@H]3C[C@@H]12` [TETRACYCLINE], the lowest concentration to inhibit growth in data set [12] (MIC) was 0.07 µM (≈ 0.0311 µg/mL).

The record behind these values is ChEMBL document CHEMBL1671706 (Antimicrob Agents Chemother, 2010).
